Legend:
[1] = biological target: Serine/threonine-protein kinase PAK 4 (Homo sapiens) (UniProt O96013); experiment: Inhibition of recombinant human GST-tagged PAK4 expressed in baculovirus expression system at 1 uM relative to control
In short: (§1)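 Forty-kinase selectivity panel; each compound tested at a single 1 µM concentration in the presence of 1 mM ATP; result given as percent inhibition.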

[2] = biological target: Glycogen synthase kinase-3 beta (Homo sapiens) (UniProt P49841); experiment: Inhibition of recombinant human full length His-tagged GSK3beta expressed in baculovirus expression system at 1 uM relative to control; in short: as §1
Glycogen synthase kinase-3 beta (Homo sapiens), sequence (P49841 whole entry, looked up): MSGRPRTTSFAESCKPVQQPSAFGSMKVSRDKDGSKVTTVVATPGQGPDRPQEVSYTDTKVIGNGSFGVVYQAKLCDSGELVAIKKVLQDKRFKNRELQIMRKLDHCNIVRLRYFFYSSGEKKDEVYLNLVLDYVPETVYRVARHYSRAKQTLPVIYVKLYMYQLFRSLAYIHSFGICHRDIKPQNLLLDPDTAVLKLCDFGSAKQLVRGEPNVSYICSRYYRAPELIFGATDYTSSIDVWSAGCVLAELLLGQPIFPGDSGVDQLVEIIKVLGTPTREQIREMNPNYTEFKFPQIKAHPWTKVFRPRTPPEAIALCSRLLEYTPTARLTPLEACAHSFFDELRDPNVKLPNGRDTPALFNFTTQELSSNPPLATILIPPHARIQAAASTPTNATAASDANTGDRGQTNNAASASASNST

[3] = biological target: T1, Serine/threonine-protein kinase Sgk1 (Homo sapiens) (UniProt O00141); experiment: Inhibition of recombinant human GST-tagged SGK1 expressed in baculovirus expression system at 1 uM relative to control; in short: as §1
T1 sequence (whole entry): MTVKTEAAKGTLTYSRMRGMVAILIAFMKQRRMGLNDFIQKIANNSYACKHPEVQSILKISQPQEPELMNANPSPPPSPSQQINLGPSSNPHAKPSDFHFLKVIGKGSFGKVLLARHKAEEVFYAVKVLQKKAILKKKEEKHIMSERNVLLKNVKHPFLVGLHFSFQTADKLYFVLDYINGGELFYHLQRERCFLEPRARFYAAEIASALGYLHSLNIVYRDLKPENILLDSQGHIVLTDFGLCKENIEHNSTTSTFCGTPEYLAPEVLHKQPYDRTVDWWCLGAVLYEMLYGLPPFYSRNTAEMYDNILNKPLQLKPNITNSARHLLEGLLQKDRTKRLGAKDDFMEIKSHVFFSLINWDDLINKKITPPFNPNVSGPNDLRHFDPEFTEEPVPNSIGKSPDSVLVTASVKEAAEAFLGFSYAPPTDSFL

[4] = biological target: Serine/threonine-protein kinase Chk2 (Homo sapiens) (UniProt O96017); experiment: Inhibition of recombinant full length human His-tagged CHEK2 expressed in baculovirus expression system at 1 uM relative to control; in short: as §1
Serine/threonine-protein kinase Chk2 (Homo sapiens), sequence (O96017 whole entry, the tested form may be a part): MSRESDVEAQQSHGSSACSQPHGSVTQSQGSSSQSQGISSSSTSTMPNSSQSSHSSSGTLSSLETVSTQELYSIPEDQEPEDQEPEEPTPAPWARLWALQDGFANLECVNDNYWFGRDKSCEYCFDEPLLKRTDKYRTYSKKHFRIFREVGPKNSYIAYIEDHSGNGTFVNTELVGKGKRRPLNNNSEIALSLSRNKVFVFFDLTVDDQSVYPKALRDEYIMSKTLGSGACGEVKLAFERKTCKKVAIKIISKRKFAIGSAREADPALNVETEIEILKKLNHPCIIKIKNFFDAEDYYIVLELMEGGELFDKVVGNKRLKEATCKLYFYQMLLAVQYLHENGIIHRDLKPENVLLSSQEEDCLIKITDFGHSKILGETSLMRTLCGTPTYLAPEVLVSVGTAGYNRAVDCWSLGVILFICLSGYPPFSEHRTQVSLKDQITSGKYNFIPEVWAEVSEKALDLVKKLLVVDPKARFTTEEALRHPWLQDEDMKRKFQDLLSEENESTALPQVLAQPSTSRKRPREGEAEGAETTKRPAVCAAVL

[5] = biological target: Epidermal growth factor receptor (Homo sapiens) (UniProt P00533); experiment: Inhibition of recombinant human GST-tagged EGFR cytoplasmic domain expressed in baculovirus expression system at 1 uM relative to control; in short: as §1
[6] = biological target: Serine/threonine-protein kinase MARK1 (Homo sapiens) (UniProt Q9P0L2); experiment: Inhibition of recombinant human full length GST-tagged MARK1 expressed in baculovirus expression system at 1 uM relative to control; in short: as §1
[7] = biological target: Mitogen-activated protein kinase kinase kinase kinase 4 (Homo sapiens) (UniProt O95819); experiment: Inhibition of recombinant human GST-tagged MAP4K4 (1 to 328 residues) expressed in baculovirus expression system at 1 uM relative to control; in short: as §1
Mitogen-activated protein kinase kinase kinase kinase 4 (Homo sapiens), sequence (O95819 2-1239 limits assumed): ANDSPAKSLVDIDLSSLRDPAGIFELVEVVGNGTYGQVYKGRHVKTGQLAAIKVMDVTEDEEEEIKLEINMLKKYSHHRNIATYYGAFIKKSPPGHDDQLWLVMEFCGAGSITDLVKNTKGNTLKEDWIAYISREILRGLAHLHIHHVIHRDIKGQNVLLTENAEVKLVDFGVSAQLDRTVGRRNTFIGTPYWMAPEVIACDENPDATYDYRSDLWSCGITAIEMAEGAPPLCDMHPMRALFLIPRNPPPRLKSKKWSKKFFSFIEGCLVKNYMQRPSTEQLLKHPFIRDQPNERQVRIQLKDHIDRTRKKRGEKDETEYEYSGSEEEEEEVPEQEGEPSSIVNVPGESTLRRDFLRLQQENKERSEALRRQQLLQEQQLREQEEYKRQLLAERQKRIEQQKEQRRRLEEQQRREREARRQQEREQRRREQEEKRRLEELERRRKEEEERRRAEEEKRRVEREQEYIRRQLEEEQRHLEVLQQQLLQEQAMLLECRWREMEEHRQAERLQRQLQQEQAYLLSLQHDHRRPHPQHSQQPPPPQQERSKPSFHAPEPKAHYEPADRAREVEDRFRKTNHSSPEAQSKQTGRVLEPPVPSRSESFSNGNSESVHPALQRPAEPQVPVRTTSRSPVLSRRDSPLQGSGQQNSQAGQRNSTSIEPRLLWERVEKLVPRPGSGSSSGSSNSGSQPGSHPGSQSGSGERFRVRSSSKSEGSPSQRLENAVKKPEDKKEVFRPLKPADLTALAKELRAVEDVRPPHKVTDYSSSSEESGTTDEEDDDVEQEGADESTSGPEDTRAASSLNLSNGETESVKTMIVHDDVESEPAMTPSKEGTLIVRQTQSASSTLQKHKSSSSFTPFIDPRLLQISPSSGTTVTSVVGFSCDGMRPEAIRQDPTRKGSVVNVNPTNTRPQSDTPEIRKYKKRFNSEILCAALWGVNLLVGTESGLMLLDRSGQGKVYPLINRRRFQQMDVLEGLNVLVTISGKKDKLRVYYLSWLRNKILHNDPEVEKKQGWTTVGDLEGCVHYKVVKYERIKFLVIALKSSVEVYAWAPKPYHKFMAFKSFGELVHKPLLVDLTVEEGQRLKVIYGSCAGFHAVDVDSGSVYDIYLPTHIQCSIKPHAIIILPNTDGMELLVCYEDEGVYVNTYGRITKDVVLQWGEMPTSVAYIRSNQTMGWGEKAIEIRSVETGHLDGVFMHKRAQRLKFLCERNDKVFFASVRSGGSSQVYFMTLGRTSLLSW

[8] = biological target: Fibroblast growth factor receptor 1 (Homo sapiens) (UniProt P11362); experiment: Inhibition of recombinant human His-tagged FGFR1 cytoplasmic domain expressed in baculovirus expression system at 1 uM relative to control; in short: as §1
Fibroblast growth factor receptor 1 (Homo sapiens), sequence (P11362 22-822 limits assumed): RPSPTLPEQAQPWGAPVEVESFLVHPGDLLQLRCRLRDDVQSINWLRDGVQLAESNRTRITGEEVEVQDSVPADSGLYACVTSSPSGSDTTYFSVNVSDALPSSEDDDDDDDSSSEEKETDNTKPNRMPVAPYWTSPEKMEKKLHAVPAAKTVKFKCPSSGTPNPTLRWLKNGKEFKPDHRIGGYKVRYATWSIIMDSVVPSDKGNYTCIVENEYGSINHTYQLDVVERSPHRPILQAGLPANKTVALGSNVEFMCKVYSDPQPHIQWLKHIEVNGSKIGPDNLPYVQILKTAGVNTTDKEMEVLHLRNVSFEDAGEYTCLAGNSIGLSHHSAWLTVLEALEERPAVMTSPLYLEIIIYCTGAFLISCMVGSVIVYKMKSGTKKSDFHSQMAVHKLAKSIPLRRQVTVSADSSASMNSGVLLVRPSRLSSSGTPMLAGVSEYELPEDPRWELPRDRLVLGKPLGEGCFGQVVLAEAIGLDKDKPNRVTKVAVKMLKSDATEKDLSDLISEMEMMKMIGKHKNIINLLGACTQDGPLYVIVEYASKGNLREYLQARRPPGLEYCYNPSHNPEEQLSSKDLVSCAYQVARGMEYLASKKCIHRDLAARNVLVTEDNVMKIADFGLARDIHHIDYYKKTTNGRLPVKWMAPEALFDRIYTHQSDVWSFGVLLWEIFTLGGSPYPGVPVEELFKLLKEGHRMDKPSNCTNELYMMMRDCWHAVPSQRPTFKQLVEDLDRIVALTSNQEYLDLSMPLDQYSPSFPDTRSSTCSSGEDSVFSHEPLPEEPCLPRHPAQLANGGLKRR

[9] = biological target: Casein kinase II subunit alpha' (Homo sapiens) (UniProt P19784); experiment: Inhibition of recombinant full length human GST-tagged CSNK2A2 expressed in baculovirus expression system at 1 uM relative to control; in short: as §1
Casein kinase II subunit alpha' (Homo sapiens), sequence (P19784 whole entry, looked up): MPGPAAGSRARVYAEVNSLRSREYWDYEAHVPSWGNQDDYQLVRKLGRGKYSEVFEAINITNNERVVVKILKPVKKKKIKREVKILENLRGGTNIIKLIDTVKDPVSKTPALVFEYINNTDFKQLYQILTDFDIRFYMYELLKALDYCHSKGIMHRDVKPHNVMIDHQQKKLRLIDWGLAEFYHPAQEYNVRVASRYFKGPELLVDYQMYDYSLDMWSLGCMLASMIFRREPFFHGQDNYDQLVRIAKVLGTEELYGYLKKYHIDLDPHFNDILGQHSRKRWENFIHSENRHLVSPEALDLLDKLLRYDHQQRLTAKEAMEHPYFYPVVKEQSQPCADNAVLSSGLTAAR

[10] = biological target: Serine/threonine-protein kinase pim-2 (Homo sapiens) (UniProt Q9P1W9); experiment: Inhibition of recombinant human full length GST-tagged PIM2 expressed in baculovirus expression system at 1 uM relative to control; in short: as §1
[11] = biological target: T2, 3-phosphoinositide-dependent protein kinase 1 (Homo sapiens) (UniProt O15530); experiment: Inhibition of recombinant human full length His-tagged PDPK1 expressed in baculovirus expression system at 1 uM relative to control; in short: as §1
T2 sequence (whole entry): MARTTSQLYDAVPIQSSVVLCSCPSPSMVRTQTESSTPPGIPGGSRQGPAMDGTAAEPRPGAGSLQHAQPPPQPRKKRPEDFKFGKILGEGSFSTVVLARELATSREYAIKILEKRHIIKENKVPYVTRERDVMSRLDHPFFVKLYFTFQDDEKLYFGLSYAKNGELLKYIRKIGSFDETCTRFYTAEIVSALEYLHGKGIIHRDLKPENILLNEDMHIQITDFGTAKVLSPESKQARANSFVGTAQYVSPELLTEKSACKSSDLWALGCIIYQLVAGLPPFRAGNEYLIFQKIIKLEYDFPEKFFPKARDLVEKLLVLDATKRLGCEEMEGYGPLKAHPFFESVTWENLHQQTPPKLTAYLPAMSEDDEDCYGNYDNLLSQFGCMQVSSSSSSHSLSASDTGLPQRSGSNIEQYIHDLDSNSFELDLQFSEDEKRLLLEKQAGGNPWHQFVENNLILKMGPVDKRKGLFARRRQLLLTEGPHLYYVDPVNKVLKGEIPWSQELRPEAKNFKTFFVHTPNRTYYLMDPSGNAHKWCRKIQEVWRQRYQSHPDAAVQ

[12] = biological target: Casein kinase I isoform alpha (Homo sapiens) (UniProt P48729); experiment: Inhibition of recombinant full length human GST-tagged CSNK1A1 expressed in baculovirus expression system at 1 uM relative to control; in short: as §1
Casein kinase I isoform alpha (Homo sapiens), sequence (P48729 2-337 limits assumed): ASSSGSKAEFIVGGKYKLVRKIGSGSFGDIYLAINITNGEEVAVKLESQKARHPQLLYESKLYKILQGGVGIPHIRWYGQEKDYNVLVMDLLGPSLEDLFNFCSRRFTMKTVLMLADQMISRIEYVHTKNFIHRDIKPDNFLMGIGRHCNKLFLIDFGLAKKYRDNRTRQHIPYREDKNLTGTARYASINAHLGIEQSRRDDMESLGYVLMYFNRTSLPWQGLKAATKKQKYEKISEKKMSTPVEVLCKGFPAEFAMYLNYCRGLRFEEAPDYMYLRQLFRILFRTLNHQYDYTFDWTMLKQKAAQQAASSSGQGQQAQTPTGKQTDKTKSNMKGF

[13] = biological target: Proto-oncogene tyrosine-protein kinase Src (Homo sapiens) (UniProt P12931); experiment: Inhibition of recombinant human full length His-tagged SRC expressed in baculovirus expression system at 1 uM relative to control; in short: as §1
Proto-oncogene tyrosine-protein kinase Src (Homo sapiens), sequence (P12931 2-536 limits assumed): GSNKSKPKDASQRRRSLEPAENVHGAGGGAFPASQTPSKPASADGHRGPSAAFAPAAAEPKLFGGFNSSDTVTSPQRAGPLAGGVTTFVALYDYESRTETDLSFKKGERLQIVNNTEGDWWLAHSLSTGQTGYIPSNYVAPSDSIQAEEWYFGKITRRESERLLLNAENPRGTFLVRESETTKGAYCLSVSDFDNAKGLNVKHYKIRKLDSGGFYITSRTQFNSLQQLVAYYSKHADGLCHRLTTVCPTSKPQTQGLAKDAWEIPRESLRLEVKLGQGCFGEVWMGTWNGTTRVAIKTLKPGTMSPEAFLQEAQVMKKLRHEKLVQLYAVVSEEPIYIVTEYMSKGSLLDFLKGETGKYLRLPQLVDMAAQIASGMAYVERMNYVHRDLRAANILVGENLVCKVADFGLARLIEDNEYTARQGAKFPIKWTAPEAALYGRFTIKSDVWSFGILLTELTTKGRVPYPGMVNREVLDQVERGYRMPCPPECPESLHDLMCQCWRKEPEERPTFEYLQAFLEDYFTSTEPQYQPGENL

[14] = biological target: cAMP-dependent protein kinase catalytic subunit alpha (Homo sapiens) (UniProt P17612); experiment: Inhibition of recombinant human His-tagged PRKACA expressed in Escherichia coli at 1 uM relative to control; in short: as §1

Serine/threonine-protein kinase PAK 4 (Homo sapiens), sequence (O96013 whole entry, looked up): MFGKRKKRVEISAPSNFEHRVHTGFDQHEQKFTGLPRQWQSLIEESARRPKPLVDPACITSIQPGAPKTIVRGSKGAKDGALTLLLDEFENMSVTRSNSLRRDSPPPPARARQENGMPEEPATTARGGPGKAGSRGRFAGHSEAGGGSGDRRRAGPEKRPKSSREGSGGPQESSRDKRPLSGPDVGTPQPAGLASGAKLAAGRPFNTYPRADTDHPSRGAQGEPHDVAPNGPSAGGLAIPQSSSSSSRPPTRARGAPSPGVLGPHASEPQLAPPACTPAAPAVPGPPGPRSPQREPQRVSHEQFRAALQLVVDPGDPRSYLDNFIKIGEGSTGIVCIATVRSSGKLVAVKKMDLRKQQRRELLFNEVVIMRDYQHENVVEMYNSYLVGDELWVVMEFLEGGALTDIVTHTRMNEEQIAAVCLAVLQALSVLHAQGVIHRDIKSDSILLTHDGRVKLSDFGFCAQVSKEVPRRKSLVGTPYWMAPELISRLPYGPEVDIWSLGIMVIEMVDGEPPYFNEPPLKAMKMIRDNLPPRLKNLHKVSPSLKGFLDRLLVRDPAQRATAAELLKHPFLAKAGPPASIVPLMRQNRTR

inhibition [1] [%] | inhibition [2] [%] | inhibition [3] [%] | inhibition [4] [%] | inhibition [5] [%] | inhibition [6] [%] | inhibition [7] [%] | inhibition [8] [%] | inhibition [9] [%] | inhibition [10] [%] | inhibition [11] [%] | inhibition [12] [%] | inhibition [13] [%] | inhibition [14] [%] | SMILES
9 | 7 | -2 | 76 | -3 | 5 | 85 | 2 | 1 | 0 | 10 | 15 | 8 | -1 | COc1cc(C)c(C(N)=O)cc1C(=O)Nc1cccc(-c2nncn2C(C)C)n1
8 | 0 | – | 73 | -4 | 0 | 18 | -6 | -1 | 2 | -6 | 0 | 4 | – | COc1ccc(S(N)(=O)=O)cc1C(=O)Nc1cccc(-c2nncn2C(C)C)n1
-1 | 3 | 1 | 76 | 0 | -1 | 20 | 2 | 3 | 5 | 11 | -1 | -1 | 3 | COc1cc(C)c(S(C)(=O)=O)cc1C(=O)Nc1cccc(-c2nncn2C(C)C)n1
20 | 0 | -9 | 45 | 2 | 0 | 18 | -2 | 0 | -1 | 7 | 6 | 7 | -1 | COc1ccc(C(N)=O)cc1C(=O)Nc1cccc(-c2nncn2C(C)C)n1
6 | -1 | 2 | 48 | -3 | 3 | 12 | – | 5 | 2 | -2 | -3 | 3 | -5 | COc1ccc(S(C)(=O)=O)cc1C(=O)Nc1cccc(-c2nncn2C(C)C)n1
10 | 6 | 1 | 87 | 6 | -1 | 44 | 2 | 6 | 3 | -2 | 0 | 1 | 1 | COc1cc(C)c(S(N)(=O)=O)cc1C(=O)Nc1cccc(-c2nncn2C(C)C)n1

From ChEMBL document CHEMBL4251655 (Eur J Med Chem, 2018)
